Measured values taken from ChEMBL document CHEMBL1944521, “Amide-modified prenylcysteine based Icmt inhibitors: Structure-activity relationships, kinetic analysis and cellular characterization” (Bioorg Med Chem, 2012).
Calls of active or inactive are those of the source. No cut-off for these calls is given here.

Legend:
[1] = molecular target: T1, Protein-S-isoprenylcysteine O-methyltransferase (Homo sapiens, UniProt O60725); test: Inhibition of His-tagged human Icmt membrane protein over-expressed in Saccharomyces cerevisiae 2766 using [14C]-SAM and N-acetyl-S-farnesyl-l-cysteine as substrate measured after 30 mins by scintillation counting
T1 sequence (O60725 whole entry): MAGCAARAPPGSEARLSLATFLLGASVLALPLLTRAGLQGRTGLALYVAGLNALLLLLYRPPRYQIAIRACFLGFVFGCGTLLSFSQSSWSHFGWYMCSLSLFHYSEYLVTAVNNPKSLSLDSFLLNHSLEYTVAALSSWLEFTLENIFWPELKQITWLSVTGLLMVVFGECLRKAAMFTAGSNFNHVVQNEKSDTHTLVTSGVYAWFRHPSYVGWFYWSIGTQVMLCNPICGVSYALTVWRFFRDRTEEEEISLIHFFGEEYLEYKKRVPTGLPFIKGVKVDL

[2] = molecular target: T1, Protein-S-isoprenylcysteine O-methyltransferase; test: Activity at His-tagged human Icmt membrane protein over-expressed in Saccharomyces cerevisiae 2766 using [14C]-SAM as substrate at 25 uM by scintillation counting
[3] = molecular target: T1, Protein-S-isoprenylcysteine O-methyltransferase; test: Inhibition of His-tagged human Icmt membrane protein over-expressed in Saccharomyces cerevisiae 2766 using [14C]-SAM and N-acetyl-S-farnesyl-l-cysteine as substrate at 10 uM preincubated on ice and measured after 30 mins by scintillation counting
[4] = molecular target: T1, Protein-S-isoprenylcysteine O-methyltransferase; test: Inhibition of Icmt-mediated GFP-K-Ras membrane localization in human Jurkat T cells at 0.1 uM after 24 hrs by fluorescent microscopic analysis; assay type: cell-based
Method in brief: (§1)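 Jurkat E6.1 cells were electroporated with 20 μg GFP-K-Ras, then treated 24 h at 37 °C with DMSO, simvastatin (20 μM) or compound (0.1, 1, 10 μM). Cells were put on polylysine coverslips, fixed in 3% formaldehyde and viewed by fluorescence microscopy. Localization was scored visually as normal, partial or complete mislocalization in random fields of 100 cells; three independent experiments.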

[5] = molecular target: T1, Protein-S-isoprenylcysteine O-methyltransferase; test: Inhibition of Icmt in TCR-stimulated human Jurkat T cells assessed as inhibition of Ras activation at 25 uM after 24 hrs by immunoblot analysis; assay type: cell-based
Method in brief: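 Jurkat cells were treated 24 h with compound (25 μM), vehicle or simvastatin (36.7 μM), then held with anti-CD-3ε (20 μg/mL) 15 min on ice and stimulated 10 min at 37 °C. GTP-Ras was pulled down from NP40 lysates on GST-RBD glutathione beads (30 min, 4 °C) and immunoblotted with anti-pan-Ras. Bands were quantified by densitometry; three independent experiments.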

[6] = molecular target: T1, Protein-S-isoprenylcysteine O-methyltransferase; test: Competitive inhibition of His-tagged human Icmt membrane protein over-expressed in Saccharomyces cerevisiae 2766 using [14C]-SAM and N-acetyl-S-farnesyl-l-cysteine as substrate measured after 30 mins by scintillation counting
Method in brief: (§2)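 Mode of inhibition: AFC concentration varied at fixed inhibitor levels in the His-hIcmt vapor diffusion assay (14C-SAM, 30 °C, 30 min). Three trials per inhibitor concentration were averaged and plotted as Lineweaver-Burk. KIC and KIU were derived from IC50 by Cheng–Prusoff as adapted by Cer et al.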

[7] = molecular target: T1, Protein-S-isoprenylcysteine O-methyltransferase; test: Inhibition of Icmt-mediated GFP-K-Ras membrane localization in human Jurkat T cells at 10 uM after 24 hrs by fluorescent microscopic analysis; assay type: cell-based; method in brief: as §1
[8] = molecular target: T1, Protein-S-isoprenylcysteine O-methyltransferase; test: Inhibition of Icmt in TCR-stimulated human Jurkat T cells assessed as inhibition of Ras-mediated Erk activation at 25 uM after 24 hrs by immunoblot analysis relative to control; assay type: cell-based
Method in brief: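 Jurkat cells were treated 24 h with compound (25 μM), vehicle or simvastatin (36.7 μM), then held with anti-CD-3ε (20 μg/mL) 15 min on ice and stimulated 10 min at 37 °C. Triton lysates were run on 6–15% gels and immunoblotted for phospho-Erk, with GAPDH as loading control. Bands were quantified by densitometry relative to control; three independent experiments.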

[9] = molecular target: T1, Protein-S-isoprenylcysteine O-methyltransferase; test: Noncompetitive inhibition of His-tagged human Icmt membrane protein over-expressed in Saccharomyces cerevisiae 2766 using [14C]-SAM and N-acetyl-S-farnesyl-l-cysteine as substrate measured after 30 mins by scintillation counting; method in brief: as §2

IC50 ([1]; read-out: IC50)	Activity [2]	inhibition [3]	SMILES	further results
6.7 µM	inactive	Active	CC(C)=CCC/C(C)=C/CC/C(C)=C/CSC[C@@H](C(=O)O)N(C)C(=O)c1ccccc1Oc1ccccc1	
7.8 µM	inactive	Active	CC(C)=CCC/C(C)=C/CC/C(C)=C/CSC[C@@H](NC(=O)c1ccccc1Oc1ccccc1)C(=O)O	
38 µM	inactive		CC(C)=CCC/C(C)=C/CC/C(C)=C/CC/C(C)=C/CSC[C@H](NC(=O)c1ccccc1Oc1ccccc1)C(=O)O	
22.6 µM	inactive		CC(C)=CCC/C(C)=C/CC/C(C)=C/CSC[C@H](NC(=O)c1cccc(Oc2ccccc2)c1)C(=O)O	
58 µM	inactive	Active	CC(C)=CCC/C(C)=C/CC/C(C)=C/CSC[C@H](NC(=O)c1cccc2c1oc1ccccc12)C(=O)O	
49 µM	inactive	Active	CC(C)=CCC/C(C)=C/CC/C(C)=C/CSC[C@H](NC(=O)c1ccccc1COCc1ccccc1)C(=O)O	
2.5 µM			CC(C)=CC/C(=C/CSC[C@H](NC(=O)c1ccccc1Oc1ccccc1)C(=O)O)CCc1ccc(-c2ccccc2)cc1	inhibition [4]: 35%; inhibition [5]: Active; Kic [6]: 0.5 µM; inhibition [7]: 75%; fold change (FC) [8]: 3; Kiuc [9]: 1.9 µM
14.7 µM	inactive	Active	CC(C)=CCC/C(C)=C/CC/C(C)=C/CSC[C@H](NC(=O)c1ccccc1Sc1ccccc1)C(=O)O	
38 µM	inactive	Active	CC(C)=CCC/C(C)=C/CC/C(C)=C/CSC[C@H](NC(=O)c1ccccc1Cc1ccccc1)C(=O)O	
75 µM	inactive	Active	CC(C)=CCC/C(C)=C/CC/C(C)=C/CSC[C@H](NC(=O)c1ccccc1COc1ccccc1)C(=O)O	
6.2 µM			CC(C)=CCC/C(C)=C/CC/C(C)=C/CSC[C@H](NC(=O)c1ccccc1Oc1ccccc1)C(=O)O	Kic [6]: 1.4 µM; Kiuc [9]: 4.8 µM
			CC(=O)N[C@@H](CSC/C=C(\C)CC/C=C(\C)CCC=C(C)C)C(=O)O	IC50 [1]: Not Active
13.4 µM	inactive	Active	CC(C)=CCC/C(C)=C/CC/C(C)=C/CSC[C@H](NC(=O)c1ccccc1OCc1ccccc1)C(=O)O	
63 µM	inactive		CC(C)=CCC/C(C)=C/CC/C(C)=C/CSC[C@H](NC(=O)c1ccc(Oc2ccccc2)cc1)C(=O)O	
210 µM	inactive	Active	CCCCCCCCCCCSC[C@H](NC(=O)c1ccccc1Oc1ccccc1)C(=O)O	
